# In ChEMBL document CHEMBL2176955, “Discovery of the macrocycle 11-(2-pyrrolidin-1-yl-ethoxy)-14,19-dioxa-5,7,26-triaza-tetracyclo[19.3.1.1(2,6).1(8,12)]heptacosa-1(25),2(26),3,5,8,10,12(27),16,21,23-decaene (SB1518), a potent Janus kinase 2/fms-like tyrosine kinase-3 (JAK2/FLT3) inhibitor for the treatment of myelofibrosis and …” (J Med Chem, 2011):
# pIC50: −log10 of the molar value.
# Columns and labels:
# Mus musculus [1] = test: Toxicity in athymic BALB/c nude mouse allografted with mouse BA/F3 cells harboring JAK2 V617F mutant assessed as body weight loss at 75 mg/kg, po administered twice daily for 13 consecutive days starting from day 4 post challenge relative to control; format: organism-based, BaF3; design: dose 75 mg/kg, route oral; conditions: in vivo
# Mus musculus [2] = test: Toxicity in athymic BALB/c nude mouse xenografted with human MV4-11 cells harboring FLT3 ITD assessed as body weight loss at 50 to 100 mg/kg, po qd administered for 21 consecutive days measured up to 55 days relative to control; format: organism-based; design: dose 50-100 mg/kg, route oral; conditions: in vivo, 1320 h
# Outline: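 Female BALB/c nude mice implanted subcutaneously in right flank with 1 × 10⁷ MV4-11 cells in Matrigel 1:1. At about 130 mm³, oral once-daily dosing at 25, 50 or 100 mg/kg (free base) for 21 days, 8–10 mice per group. Tumours followed to day 55 or 1000 mm³; body weight assessed at termination.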
# MV4-11 [3] = test: Antitumor activity against human MV4-11 cells harboring FLT3 ITD xenografted in athymic BALB/c nude mouse assessed as survival at 100 mg/kg, po qd administered for 21 consecutive days measured up to 55 days ( Rvb = 33 days ); format: functional
# MV4-11 [4] = test: Antitumor activity against human MV4-11 cells harboring FLT3 ITD xenografted in athymic BALB/c nude mouse assessed as survival at 50 mg/kg, po qd administered for 21 consecutive days measured up to 55 days ( Rvb = 33 days ); format: functional
# MV4-11 [5] = test: Antitumor activity against human MV4-11 cells harboring FLT3 ITD xenografted in athymic BALB/c nude mouse assessed as survival at 25 mg/kg, po qd administered for 21 consecutive days measured up to 55 days ( Rvb = 33 days ); format: functional
# [6] = Half life in rat liver microsomes at 5 uM by LC/MS/MS analysis; format: ADME, Microsome
# Outline: (§1)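 Compound at 5 μM incubated at 37 °C with dog or rat liver microsomes (~0.87 mg/mL) in 50 mM potassium phosphate pH 7.4 with NADPH regenerating system.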
# [7] = Half life in dog liver microsomes at 5 uM by LC/MS/MS analysis; format: ADME, Canis lupus familiaris, Microsome; outline: as §1
# [8] = AUC ( 0 to 8 hrs) in Beagle dog at 3 mg/kg, po administered via gelatin capsule as single dose; format: ADME, organism-based, Canis lupus familiaris; design: time < 8 hr, dose 3 mg/kg, route oral; conditions: plasma
# [9] = Terminal half life in Beagle dog at 3 mg/kg, po administered via gelatin capsule as single dose; format: ADME, organism-based, Canis lupus familiaris; design: dose 3 mg/kg, route oral; conditions: in vivo, read-out: beta t1/2 (converted)
# [10] = Tmax in Beagle dog at 3 mg/kg, po administered via gelatin capsule as single dose; format: ADME, organism-based, Canis lupus familiaris; design: dose 3 mg/kg, route oral; conditions: in vivo
# [11] = AUC (0 to 8 hrs) in Wistar rat at 10 mg/kg, po administered as single dose; format: ADME, organism-based; design: time < 8 hr, dose 10 mg/kg, route oral; conditions: plasma
# [12] = Cmax in Beagle dog at 3 mg/kg, po administered via gelatin capsule as single dose; format: ADME, organism-based, Canis lupus familiaris; design: dose 3 mg/kg, route oral; conditions: in vivo
# [13] = Terminal half life in Wistar rat at 10 mg/kg, po administered as single dose; format: ADME, organism-based; design: dose 10 mg/kg, route oral; conditions: in vivo, read-out: beta t1/2 (converted)
# [14] = Cmax in Wistar rat at 10 mg/kg, po administered as single dose; format: ADME, organism-based; design: dose 10 mg/kg, route oral; conditions: in vivo
# [15] = Terminal half life in BALB/c mouse at 30 mg/kg, po administered as single dose; format: ADME, organism-based; design: dose 30 mg/kg, route oral; conditions: in vivo, read-out: beta t1/2 (converted)
# [16] = AUC (0 to 8 hrs) in BALB/c mouse at 30 mg/kg, po administered as single dose; format: ADME, organism-based; design: time < 8 hr, dose 30 mg/kg, route oral; conditions: plasma
# [17] = Cmax in BALB/c mouse at 30 mg/kg, po administered as single dose; format: ADME, organism-based; design: dose 30 mg/kg, route oral; conditions: in vivo
# [18] = Oral bioavailability in Wistar rat at 10 mg/kg, administered as single dose; format: ADME, organism-based; conditions: in vivo
# [19] = Oral bioavailability in Beagle dog at 3 mg/kg, administered as single dose; format: ADME, organism-based, Canis lupus familiaris; conditions: in vivo
# [20] = Plasma protein binding in mouse at 1000 ng/ml by LC/MS/MS analysis; format: ADME, cell-free; conditions: read-out: PPB (converted)
# Outline: (§2)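 Equilibrium dialysis of mouse, dog or human plasma spiked to 1000 ng/mL against PBS, 4 h at 37 °C. The buffer side was extracted with MTBE in triplicate and analysed by LC/MS/MS.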
# [21] = Oral bioavailability in BALB/c mouse at 30 mg/kg, administered as single dose; format: ADME, organism-based; conditions: in vivo
# [22] = Plasma protein binding in human at 1000 ng/ml by equilibrium dialysis assay; format: ADME, cell-free; conditions: read-out: PPB (converted); outline: as §2
# [23] = Plasma protein binding in dog at 1000 ng/ml by LC/MS/MS analysis; format: ADME, cell-free, Canis lupus familiaris; conditions: read-out: PPB (converted); outline: as §2
# [24] = Apparent permeability from apical to basolateral side in human Caco2 cells at 5 uM after 2 hrs by LC/MS analysis at pH 7.4; format: ADME, cell-based; conditions: Caco-2, pH 7.4
# Outline: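 Compound at 5 μM in HBSS (DMSO <1%) applied apically or basolaterally to 21–28 day Caco-2 monolayers, both sides pH 7.4. Both sides sampled at 2 h, LC/MS quantitation with 4-point calibration. Monolayer integrity checked by TEER (450–650 Ωcm²) and Lucifer Yellow.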
# MV4-11 [25] = test: Antiproliferative activity against human MV4-11 cells harboring FLT3 […] mutant assessed as cell viability after 48 hrs by Cell titer Glo assay; format: functional; conditions: MV4-11, 48 h
# [26] = Antiproliferative activity against mouse BA/F3 cells harboring JAK2 V617F mutation assessed as cell viability after 48 hrs by Cell titer Glo assay; format: functional; conditions: BaF3, 48 h
# CYP2D6 = CYP2D6 (Homo sapiens, UniProt P10635); test: Inhibition of CYP2D6 in human liver microsomes assessed as decrease in formation of dextrorphan from dextromethorphan substrate at 5 uM after 30 mins by LC-MS/MS; format: ADME, Microsome; conditions: probe dextromethorphan
# Chain of CYP2D6 (P10635 whole entry, canonical isoform): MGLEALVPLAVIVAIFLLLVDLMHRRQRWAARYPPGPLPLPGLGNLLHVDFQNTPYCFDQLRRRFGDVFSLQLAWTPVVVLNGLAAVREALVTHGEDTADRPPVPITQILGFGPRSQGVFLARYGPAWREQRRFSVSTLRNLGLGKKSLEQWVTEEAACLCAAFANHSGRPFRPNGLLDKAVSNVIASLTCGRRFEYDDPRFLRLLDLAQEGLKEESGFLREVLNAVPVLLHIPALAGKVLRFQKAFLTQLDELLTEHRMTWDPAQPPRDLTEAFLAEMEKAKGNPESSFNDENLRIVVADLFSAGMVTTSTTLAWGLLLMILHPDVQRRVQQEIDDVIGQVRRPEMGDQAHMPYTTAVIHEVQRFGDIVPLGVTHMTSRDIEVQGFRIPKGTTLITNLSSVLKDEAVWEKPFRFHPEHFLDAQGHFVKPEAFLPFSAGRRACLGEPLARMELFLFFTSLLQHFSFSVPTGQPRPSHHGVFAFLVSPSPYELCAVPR
# Outline: (§3)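 Human liver microsomes with 1 mM NADPH at 37 °C. Test compound at 0.05–25 μM (final DMSO 0.35%). Conditions per isoform: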
# CYP3A4 = CYP3A4 (Homo sapiens, UniProt P08684); test: Inhibition of CYP3A4 in human liver microsomes assessed as decrease in formation of 1-hydroxymidazolam from midazolam substrate at 5 uM after 5 mins by LC-MS/MS; format: ADME, Microsome; conditions: probe midazolam; outline: as §3
# Chain of CYP3A4 (P08684 whole entry): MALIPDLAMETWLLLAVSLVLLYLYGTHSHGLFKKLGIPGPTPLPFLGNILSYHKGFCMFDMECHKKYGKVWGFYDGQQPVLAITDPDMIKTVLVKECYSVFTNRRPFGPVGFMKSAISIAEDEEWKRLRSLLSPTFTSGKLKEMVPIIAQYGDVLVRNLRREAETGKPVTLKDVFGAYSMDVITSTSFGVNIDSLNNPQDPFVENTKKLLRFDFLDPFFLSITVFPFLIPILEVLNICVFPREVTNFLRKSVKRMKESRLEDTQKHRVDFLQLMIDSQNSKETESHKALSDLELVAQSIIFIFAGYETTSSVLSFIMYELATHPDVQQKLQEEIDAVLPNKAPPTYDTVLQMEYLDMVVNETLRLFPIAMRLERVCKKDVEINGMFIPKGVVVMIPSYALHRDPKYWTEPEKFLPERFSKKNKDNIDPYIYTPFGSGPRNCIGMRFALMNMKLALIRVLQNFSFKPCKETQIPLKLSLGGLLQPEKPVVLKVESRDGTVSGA
# Cytochrome P450 2C19 = Cytochrome P450 2C19 (Homo sapiens, UniProt P33261); test: Inhibition of CYP2C19 in human liver microsomes assessed as decrease in formation of 4-hydroxymephenytoin from mephenytoin substrate after 60 mins by LC-MS/MS; format: ADME, Microsome; outline: as §3
# Chain of Cytochrome P450 2C19 (P33261 whole entry): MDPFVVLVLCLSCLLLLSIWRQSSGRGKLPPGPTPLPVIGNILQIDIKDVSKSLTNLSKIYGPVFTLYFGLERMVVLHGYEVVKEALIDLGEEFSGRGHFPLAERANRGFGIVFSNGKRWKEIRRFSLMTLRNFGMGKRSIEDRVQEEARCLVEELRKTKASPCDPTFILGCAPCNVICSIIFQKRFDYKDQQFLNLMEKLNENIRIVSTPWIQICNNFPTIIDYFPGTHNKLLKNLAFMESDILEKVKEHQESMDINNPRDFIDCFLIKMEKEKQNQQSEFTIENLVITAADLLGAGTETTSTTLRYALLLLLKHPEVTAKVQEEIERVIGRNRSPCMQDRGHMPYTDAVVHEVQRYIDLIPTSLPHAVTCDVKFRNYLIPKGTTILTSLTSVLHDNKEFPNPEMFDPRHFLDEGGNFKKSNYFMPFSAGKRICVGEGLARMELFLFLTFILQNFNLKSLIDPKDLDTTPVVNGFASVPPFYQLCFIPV
# Cytochrome P450 2C9 = Cytochrome P450 2C9 (Homo sapiens, UniProt P11712); test: Inhibition of CYP2C9 in human liver microsomes assessed as decrease in formation of 4-hydroxytolbutamide from tolbutamide substrate after 60 mins by LC-MS/MS; format: ADME, Microsome; outline: as §3
# Chain of Cytochrome P450 2C9 (P11712 whole entry): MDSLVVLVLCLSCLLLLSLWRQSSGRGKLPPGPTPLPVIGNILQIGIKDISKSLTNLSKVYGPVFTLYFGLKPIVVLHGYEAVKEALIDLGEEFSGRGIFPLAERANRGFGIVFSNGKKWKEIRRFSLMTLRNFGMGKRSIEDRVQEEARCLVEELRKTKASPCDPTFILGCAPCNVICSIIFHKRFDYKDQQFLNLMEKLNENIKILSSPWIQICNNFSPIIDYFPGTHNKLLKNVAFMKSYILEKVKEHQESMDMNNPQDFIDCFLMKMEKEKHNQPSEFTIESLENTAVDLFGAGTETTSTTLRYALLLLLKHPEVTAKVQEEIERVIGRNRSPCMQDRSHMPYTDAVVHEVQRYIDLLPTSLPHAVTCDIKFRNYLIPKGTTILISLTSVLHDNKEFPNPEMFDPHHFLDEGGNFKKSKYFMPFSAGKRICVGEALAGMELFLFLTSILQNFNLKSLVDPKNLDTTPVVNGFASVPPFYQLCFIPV
# Cytochrome P450 1A2 = molecular target: T1, Cytochrome P450 1A2 (Homo sapiens, UniProt P05177); test: Inhibition of CYP1A2 in human liver microsomes assessed as decrease in formation of resorufin from ethoxyresorufin substrate after 5 mins by LC-MS/MS; format: ADME, Microsome; outline: as §3
# T1 sequence (P05177 whole entry): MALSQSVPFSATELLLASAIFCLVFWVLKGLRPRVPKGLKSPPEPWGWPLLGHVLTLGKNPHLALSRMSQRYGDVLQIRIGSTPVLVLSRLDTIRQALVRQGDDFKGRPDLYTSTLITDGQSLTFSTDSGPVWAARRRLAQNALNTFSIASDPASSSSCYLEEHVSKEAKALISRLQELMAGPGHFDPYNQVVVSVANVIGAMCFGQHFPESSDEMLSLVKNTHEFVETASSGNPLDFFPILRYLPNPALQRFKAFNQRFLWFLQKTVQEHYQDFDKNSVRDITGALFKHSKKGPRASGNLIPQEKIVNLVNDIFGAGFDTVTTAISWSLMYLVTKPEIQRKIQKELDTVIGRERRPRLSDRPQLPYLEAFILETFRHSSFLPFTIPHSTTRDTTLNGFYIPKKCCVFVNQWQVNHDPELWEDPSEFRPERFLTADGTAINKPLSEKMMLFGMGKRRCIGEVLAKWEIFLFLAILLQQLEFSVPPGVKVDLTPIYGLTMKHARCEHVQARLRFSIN
# [27] = molecular target: Non-receptor tyrosine-protein kinase TYK2 (Homo sapiens, UniProt P29597); test: Inhibition of recombinant TYK2
# Chain of Non-receptor tyrosine-protein kinase TYK2 (P29597 whole entry): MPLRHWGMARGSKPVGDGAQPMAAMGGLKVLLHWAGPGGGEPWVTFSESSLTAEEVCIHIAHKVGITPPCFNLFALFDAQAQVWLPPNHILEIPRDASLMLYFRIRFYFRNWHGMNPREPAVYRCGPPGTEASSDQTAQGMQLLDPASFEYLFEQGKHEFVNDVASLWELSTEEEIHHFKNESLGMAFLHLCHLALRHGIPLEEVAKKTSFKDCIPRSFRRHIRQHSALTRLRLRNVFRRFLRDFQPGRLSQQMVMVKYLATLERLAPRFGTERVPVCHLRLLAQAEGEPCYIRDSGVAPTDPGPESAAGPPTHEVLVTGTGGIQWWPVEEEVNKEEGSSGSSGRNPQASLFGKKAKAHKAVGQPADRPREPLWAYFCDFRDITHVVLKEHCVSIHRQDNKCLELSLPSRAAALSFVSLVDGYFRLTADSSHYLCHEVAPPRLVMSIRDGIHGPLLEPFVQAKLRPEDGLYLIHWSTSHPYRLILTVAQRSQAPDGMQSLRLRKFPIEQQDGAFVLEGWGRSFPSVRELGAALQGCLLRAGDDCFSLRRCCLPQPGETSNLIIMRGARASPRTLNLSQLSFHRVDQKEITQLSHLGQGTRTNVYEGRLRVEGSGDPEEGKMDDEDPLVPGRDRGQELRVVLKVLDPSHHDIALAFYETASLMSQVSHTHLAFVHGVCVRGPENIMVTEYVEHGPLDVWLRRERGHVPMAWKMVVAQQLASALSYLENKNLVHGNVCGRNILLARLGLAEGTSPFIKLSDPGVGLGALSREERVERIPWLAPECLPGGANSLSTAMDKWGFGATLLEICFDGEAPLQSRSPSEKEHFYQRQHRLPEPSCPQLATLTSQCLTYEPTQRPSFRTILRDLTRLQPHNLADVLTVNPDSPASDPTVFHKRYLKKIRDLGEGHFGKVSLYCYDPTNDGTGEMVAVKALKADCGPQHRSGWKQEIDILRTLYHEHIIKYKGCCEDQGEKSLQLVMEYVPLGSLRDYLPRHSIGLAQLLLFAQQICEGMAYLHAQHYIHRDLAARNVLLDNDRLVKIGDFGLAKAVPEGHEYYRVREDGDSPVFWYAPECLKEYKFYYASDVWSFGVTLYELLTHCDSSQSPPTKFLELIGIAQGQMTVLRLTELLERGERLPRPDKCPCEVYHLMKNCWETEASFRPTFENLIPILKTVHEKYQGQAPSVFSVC
# [28] = molecular target: Tyrosine-protein kinase JAK1 (Homo sapiens, UniProt P23458); test: Inhibition of recombinant JAK1 using Poly (Glu,Ala,Tyr) as substrate after 2 hrs by luminescence assay
# Chain of Tyrosine-protein kinase JAK1 (P23458 whole entry): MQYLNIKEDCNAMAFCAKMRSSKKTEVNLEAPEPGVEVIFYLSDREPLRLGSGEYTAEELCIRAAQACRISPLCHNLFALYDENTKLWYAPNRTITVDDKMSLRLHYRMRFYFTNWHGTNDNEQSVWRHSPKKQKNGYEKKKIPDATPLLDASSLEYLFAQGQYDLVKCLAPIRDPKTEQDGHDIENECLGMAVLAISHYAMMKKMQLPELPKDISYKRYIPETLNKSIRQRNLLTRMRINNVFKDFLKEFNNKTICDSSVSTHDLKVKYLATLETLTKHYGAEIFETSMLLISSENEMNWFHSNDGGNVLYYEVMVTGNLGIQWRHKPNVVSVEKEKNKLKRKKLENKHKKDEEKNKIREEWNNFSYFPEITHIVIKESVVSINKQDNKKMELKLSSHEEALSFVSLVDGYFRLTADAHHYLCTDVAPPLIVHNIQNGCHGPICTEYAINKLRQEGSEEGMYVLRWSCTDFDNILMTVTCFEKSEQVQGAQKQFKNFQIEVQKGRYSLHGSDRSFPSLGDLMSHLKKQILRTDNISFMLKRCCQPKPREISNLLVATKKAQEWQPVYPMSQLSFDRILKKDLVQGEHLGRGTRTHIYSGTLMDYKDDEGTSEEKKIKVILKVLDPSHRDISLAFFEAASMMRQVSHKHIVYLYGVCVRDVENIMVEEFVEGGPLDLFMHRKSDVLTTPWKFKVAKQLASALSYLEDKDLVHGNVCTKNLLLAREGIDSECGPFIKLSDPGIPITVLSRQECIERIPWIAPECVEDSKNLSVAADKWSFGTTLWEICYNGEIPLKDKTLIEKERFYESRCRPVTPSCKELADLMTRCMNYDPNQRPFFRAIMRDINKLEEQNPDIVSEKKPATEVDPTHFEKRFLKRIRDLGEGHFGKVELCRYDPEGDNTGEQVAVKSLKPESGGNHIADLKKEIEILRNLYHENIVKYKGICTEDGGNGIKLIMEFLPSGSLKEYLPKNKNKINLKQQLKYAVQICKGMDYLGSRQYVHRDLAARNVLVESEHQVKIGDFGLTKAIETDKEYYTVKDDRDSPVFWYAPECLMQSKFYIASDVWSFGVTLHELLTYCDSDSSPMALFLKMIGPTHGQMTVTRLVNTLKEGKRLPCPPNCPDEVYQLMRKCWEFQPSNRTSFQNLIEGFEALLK
# Outline: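 Luciferase-coupled ATP-depletion luminescence assay in 50 mM Hepes pH 7.5 with MgCl₂, MnCl₂, BGP, DTT and orthovanadate, 2 h at room temperature. Conditions per target: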
# [29] = molecular target: Cyclin-dependent kinase 2/cyclin A (Homo sapiens, UniProt P24941); test: Inhibition of recombinant CDK2/Cyclin A using RbinG as substrate after 2 hrs by luminescence assay; format: protein-complex assay
# in vitro = conditions: PAMPA
# physchem = conditions: phosphate buffer saline, pH 7
# Mus musculus [30] = test: Toxicity in athymic BALB/c nude mouse allografted with mouse BA/F3 cells harboring JAK2 V617F mutant assessed as body weight loss at 75 and 150 mg/kg, po administered twice daily for 13 consecutive days starting from day 4 post challenge relative to control; conditions: in vivo
# [31] = Antitumor activity against mouse BA/F3 cells harboring JAK2 V617F mutant allografted in athymic BALB/c nude mouse assessed as normalization of liver weight at 150 mg/kg, po bid administered on day 4 post inoculation for 13 consecutive days measured on day 13 relative to vehicle-treated control; format: functional, BaF3
# Outline: (§4)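 Female BALB/c nude mice given 2 × 10⁶ Ba/F3-JAK2 V617F cells by tail vein in serum-free medium. Oral dosing twice daily at 75 or 150 mg/kg (free base) from day 4 for 13 days, 8 mice per group, 4 naive baseline mice. Spleens and livers weighed at sacrifice; ANOVA with Dunnett's test.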
# [32] = Antitumor activity against mouse BA/F3 cells harboring JAK2 V617F mutant allografted in athymic BALB/c nude mouse assessed as normalization of spleen weight at 150 mg/kg, po bid administered on day 4 post inoculation for 13 consecutive days measured on day 13 relative to vehicle-treated control; format: functional, BaF3; outline: as §4
structure (smiles),measurement,setting,value
C1=N/C2=N/c3ccc(OCCN4CCCC4)c(c3)COC/C=C/COCc3cccc(c3)C(=C1)N2 (mixture of isomers) [PACRITINIB],Activity,Mus musculus [1],Non-toxic
same,Activity,Mus musculus [2],Non-toxic
same,Survival,MV4-11 [3],55 days
same,Survival,MV4-11 [4],55 days
same,Survival,MV4-11 [5],35 days
same,half-life at 5 µM,[6],0.3 h
same,half-life at 5 µM,[7],0.683 h
same,AUC(0-t) at 8 h,[8],53 ng·h/mL
same,half-life,[9],3.4 h
same,Tmax,[10],2 h
same,AUC(0-t) at 8 h,[11],599 ng·h/mL
same,Cmax,[12],11.5 ng/mL
same,half-life,[13],5.7 h
same,Cmax,[14],114 ng/mL
same,half-life,[15],0.84 h
same,AUC(0-t) at 8 h,[16],399 ng·h/mL
same,Cmax,[17],292 ng/mL
same,bioavailability,[18],10%
same,bioavailability,[19],24%
same,fraction unbound at 1000 ng/ml,[20],0.0059
same,bioavailability,[21],39%
same,fraction unbound at 1000 ng/ml,[22],0.0012
same,fraction unbound at 1000 ng/ml,[23],0.0037
same,"Papp A→B at 2 h, 5 µM",[24],16 ×10⁻⁶ cm/s
same,GI50,MV4-11 [25],47 nM
same,GI50,[26],160 nM
same,"inhibition at 0.5 h, 5 µM",CYP2D6,20%
same,"inhibition at 5 min, 5 µM",CYP3A4,20%
same,pIC50,Cytochrome P450 2C19,< 5.30
same,pIC50,Cytochrome P450 2C9,< 5.30
same,pIC50,Cytochrome P450 1A2,< 5.30
same,pIC50,[27],7.30
same,pIC50,[28],5.89
same,pIC50,[29],5.41
same,"Papp at 5 h, 1 µM",in vitro,9.3 ×10⁻⁶ cm/s
same,solubility,physchem,> 150 µg/mL
same,Activity,Mus musculus [30],Non-toxic
C1=CCOCc2cc(ccc2OCCN2CCCC2)Nc2nccc(n2)-c2cccc(c2)COC1.Cl (mixture of isomers),Activity,[31],99%
same,Activity,[32],42%
